Published values collected from several papers.
Target: Alpha-2A adrenergic receptor (ADRA2A, Homo sapiens, UniProt P08913)
Concentration: 10 µM
One construct used (P08913 1-465): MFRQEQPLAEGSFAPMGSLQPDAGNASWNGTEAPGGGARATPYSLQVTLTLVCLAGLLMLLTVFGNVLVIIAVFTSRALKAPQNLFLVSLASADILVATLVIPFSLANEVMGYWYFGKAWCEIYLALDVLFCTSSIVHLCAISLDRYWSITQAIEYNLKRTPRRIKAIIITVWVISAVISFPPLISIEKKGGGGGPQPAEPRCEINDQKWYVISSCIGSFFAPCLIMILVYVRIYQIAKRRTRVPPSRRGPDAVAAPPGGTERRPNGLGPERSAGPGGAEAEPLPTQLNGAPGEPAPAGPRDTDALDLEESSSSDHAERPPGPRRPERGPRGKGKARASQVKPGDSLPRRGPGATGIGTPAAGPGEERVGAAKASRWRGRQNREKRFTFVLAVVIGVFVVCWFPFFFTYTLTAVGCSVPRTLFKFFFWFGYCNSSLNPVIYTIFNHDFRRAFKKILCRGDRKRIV

SMILES	assay	inhibition
CCCNc1nc2ccccc2n1Cc1ccc(Cl)cc1	ligand displacement	90.2%
Ic1cccc2cnccc12	ligand displacement, radioligand	13%
Cc1cc(-c2nc(CN3CCNCC3)no2)cc2c1C(=O)N(Cc1ccc(OC(F)(F)F)cc1)C2	ligand displacement, radioligand	41%
CC(=O)C1=C(C)N(c2cccc(C(F)(F)F)c2)C(=O)N[C@H]1c1ccc(C#N)nc1	ligand displacement	-8.89%
O=C1c2ccccc2C(=O)N1CC#Cc1ccc2c(c1)C=C([N+](=O)[O-])C(C(F)(F)F)O2 (centres unmarked)	ligand displacement, radioligand	88%
COc1cc(NC(C)=O)c(Cl)cc1C(=O)Nc1nccs1	cell-free assay	-7%
CN([C@@H]1CCc2c(CC(=O)O)c3ccccc3n2C1)S(=O)(=O)c1ccc(F)cc1	ligand displacement	-3.89%
CCN(Cc1ccccc1C(F)(F)F)C(=O)C1CCN(S(=O)(=O)c2ccc3[nH]ncc3c2)CC1	ligand displacement, radioligand	37%
N#Cc1cc(Cn2c(N3CCCC3)nc3ccccc32)ccc1F	ligand displacement	31.6%
CCN(CC)c1ccc(C2Nc3ccc(C(=O)c4ccccc4)cc3NC3=C2C(=O)CC(C)(C)C3)cc1 (centres unmarked)	ligand displacement, radioligand	5%
O=C(c1ccc(Cl)cc1)N(Cc1ccccc1)C1CCCCC1	cell-free assay	4%
